Active and inactive are the calls of the source.
Legend:
[1] = molecular target: T1, 5-hydroxytryptamine receptor 2A (Rattus norvegicus, UniProt P14842); assay: In vitro binding to 5-hydroxytryptamine 2A receptor using [125 I]-DOI
Procedure, shortened: (§1)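 Stably transfected cells expressing the rat 5-HT2A or rat 5-HT2C receptor were harvested as frozen pellets. Nonspecific binding was set with 10 µM cinanserin (5-HT2A) or 10 µM mianserin (5-HT2C). Bound label was collected on PEI-soaked GF/B filters and counted by scintillation.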

[2] = molecular target: T2, 5-hydroxytryptamine receptor 2C (Rattus norvegicus, UniProt P08909); assay: In vitro binding to 5-hydroxytryptamine 2C receptor using [125 I]-DOI; procedure, shortened: as §1
T2 sequence (P08909 whole entry): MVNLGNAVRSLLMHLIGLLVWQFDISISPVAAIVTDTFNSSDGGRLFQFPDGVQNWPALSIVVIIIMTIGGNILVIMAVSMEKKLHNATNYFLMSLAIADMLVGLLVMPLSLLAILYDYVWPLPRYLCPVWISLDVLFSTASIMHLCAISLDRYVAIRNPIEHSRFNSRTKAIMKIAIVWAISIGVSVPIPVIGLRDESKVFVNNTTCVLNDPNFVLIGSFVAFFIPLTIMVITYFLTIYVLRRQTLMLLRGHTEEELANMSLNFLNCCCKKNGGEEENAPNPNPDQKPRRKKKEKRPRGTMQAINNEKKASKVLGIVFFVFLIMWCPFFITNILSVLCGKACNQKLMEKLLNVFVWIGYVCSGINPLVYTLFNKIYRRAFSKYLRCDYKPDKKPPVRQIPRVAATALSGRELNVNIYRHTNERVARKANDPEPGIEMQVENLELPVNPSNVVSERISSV

[3] = molecular target: T3, 5-hydroxytryptamine receptor 1A (Homo sapiens, UniProt P08908); assay: Tested in vitro for its ability to bind to 5-hydroxytryptamine 1A receptor using [3H]8-OH-DPAT as radioligand
T3 sequence (P08908 whole entry): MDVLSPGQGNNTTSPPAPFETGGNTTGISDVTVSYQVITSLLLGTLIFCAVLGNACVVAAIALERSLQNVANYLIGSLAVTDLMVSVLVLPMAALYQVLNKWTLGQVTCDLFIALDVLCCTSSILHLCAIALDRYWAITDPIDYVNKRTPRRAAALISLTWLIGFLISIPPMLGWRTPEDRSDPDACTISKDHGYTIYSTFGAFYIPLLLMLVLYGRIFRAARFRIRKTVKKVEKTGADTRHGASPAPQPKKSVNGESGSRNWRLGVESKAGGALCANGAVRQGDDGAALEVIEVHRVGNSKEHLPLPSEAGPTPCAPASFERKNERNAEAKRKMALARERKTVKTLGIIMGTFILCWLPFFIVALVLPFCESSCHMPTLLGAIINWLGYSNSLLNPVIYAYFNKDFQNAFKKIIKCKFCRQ
Procedure, shortened: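 Human 5-HT1A receptor stably expressed in cells, used as harvested pellets. Competition used 2.0 nM [3H]-8-OH-DPAT in Tris/EDTA/MgCl2 buffer at pH 7.4, for 60 min at 25 °C. Nonspecific binding was defined with 10 µM 5-HT. Bound label was collected by filtration and counted by scintillation.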

[4] = molecular target: T1, 5-hydroxytryptamine receptor 2A; assay: (§2) Tested for its ability to activate phospholipase C by quantification of IP3 at cloned rat 5-hydroxytryptamine 2A receptor
Procedure, shortened: (§3)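 They were pretreated for 15 min with 10 µM pargyline/10 mM LiCl, then exposed to drug for 30 min at 37 °C. Formic acid stopped the reaction. [3H]inositol phosphates were separated on Dowex-1 columns. Efficacy is expressed relative to serotonin.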

Rattus norvegicus [5] = species on record: Rattus norvegicus; assay: Maximum 5-HT stimulation was determined […]; format: functional
Procedure, shortened: as §3, with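 “Rat 5-HT2A-expressing cells at 70% confluency were labelled for 18-20 h with 1.0 µCi/mL [3H]-myo-inositol. They” for “They”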

Rattus norvegicus [6] = species on record: Rattus norvegicus; assay: Maximum 5-HT stimulation was determined at 10 uM […]; format: functional
[7] = molecular target: T1, 5-hydroxytryptamine receptor 2A; assay: as §2; remark: listed apart in the source
Procedure, shortened: as §3, with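 “Rat 5-HT2A-expressing cells at 70% confluency were labelled for 18-20 h with 1.0 µCi/mL [3H]-myo-inositol. They” for “They”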

[8] = molecular target: T1, 5-hydroxytryptamine receptor 2A; assay: Tested in vitro for its ability to bind to 5-hydroxytryptamine 2A receptor using [125 I]-DOI as radioligand
Procedure, shortened: as §1, with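 “pellets. Competition used 0.20 nM [125I]-DOI in 50 mM Tris, 0.1 mM EDTA, 10 mM MgCl2, pH 7.4, for 60 min at 25 °C.” for “pellets.”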

Rattus norvegicus [9] = assay: Compound was tested for effective dose in DOI trained rats; Partial substitution at 1-6 uM/Kg (0.36-[…]); format: functional, organism-based
Rattus norvegicus [10] = assay: Compound was tested for effective dose in LSD trained rats; Partial substitution at 1-6 uM/Kg (0.36-[…]); format: functional, organism-based
Rattus norvegicus [11] = species on record: Rattus norvegicus; assay: Compound was tested for effective dose in LSD trained rats; format: functional
Rattus norvegicus [12] = species on record: Rattus norvegicus; assay: Compound was tested for effective dose in DOI trained rats; format: functional
[13] = molecular target: T1, 5-hydroxytryptamine receptor 2A; assay: Tested for its ability to activate phospholipase c by quantification of IP3 at cloned rat 5-hydroxytryptamine 2A receptor
Procedure, shortened: as §3, with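 “Rat 5-HT2A-expressing cells at 70% confluency were labelled for 18-20 h with 1.0 µCi/mL [3H]-myo-inositol. They” for “They”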

T1 sequence (P14842 whole entry): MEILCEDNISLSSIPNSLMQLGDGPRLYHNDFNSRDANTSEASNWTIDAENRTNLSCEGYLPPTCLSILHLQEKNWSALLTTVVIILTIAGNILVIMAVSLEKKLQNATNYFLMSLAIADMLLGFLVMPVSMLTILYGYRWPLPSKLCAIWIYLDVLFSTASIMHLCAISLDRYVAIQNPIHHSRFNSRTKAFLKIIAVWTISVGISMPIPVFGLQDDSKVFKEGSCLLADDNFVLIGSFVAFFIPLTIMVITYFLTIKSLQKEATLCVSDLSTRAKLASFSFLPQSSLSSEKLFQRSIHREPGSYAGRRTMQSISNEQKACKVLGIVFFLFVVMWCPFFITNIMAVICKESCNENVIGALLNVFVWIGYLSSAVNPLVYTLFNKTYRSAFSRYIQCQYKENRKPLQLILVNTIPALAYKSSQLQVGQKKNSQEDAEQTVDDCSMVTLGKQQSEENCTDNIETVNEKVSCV

Question: Which results are given for COc1ccc2c3c1[C@H](CN)CC[C@@H]3CO2?
Answer: Ki [1]: 700 nM; Ki [2]: 59 nM; Ki [3]: 3000 nM

Question: How did the Ki [1] turn out when COc1cc(Br)c2c3c1[C@H](CN)CC[C@@H]3CO2 was run?
Answer: Its Ki is 8.7 nM.

Question: What about the EC50 [4] of the same molecule?
Answer: The EC50 was 1100 nM.

Question: What about the Max (Rattus norvegicus [5]) of the same molecule?
Answer: Its Max is 49%.

Question: And the Ki [2]?
Answer: Its Ki is 2.8 nM.

Question: And the Ki [3]?
Answer: Its Ki is 520 nM.

Question: What does the source list for COc1ccc2c3c1[C@H](CN)CC[C@H]3CO2?
Answer: Ki [1]: 310 nM; Ki [2]: 34 nM; Ki [3]: 1000 nM

Question: Which results are given for COc1ccc2occ3c2c1[C@H](CN)CC3?
Answer: Ki [1]: 200 nM; EC50 [4]: > 10000 nM; Max (Rattus norvegicus [6]): 10%; Ki [2]: 11 nM; Ki [3]: 860 nM

Question: How did the Max (Rattus norvegicus [5]) turn out when CCN(CC)C(=O)[C@@H]1C=C2c3cccc4[nH]cc(c34)C[C@H]2N(C)C1 [LYSERGIDE] was run?
Answer: The Max was 22%.

Question: Which Ki [1] does the source give for CN(C)CCc1c[nH]c2cccc(O)c12 [PSILOCIN] here?
Answer: The Ki was 25 nM.

Question: And the EC50 [4]?
Answer: Its EC50 is 2300 nM.

Question: And the Max (Rattus norvegicus [5])?
Answer: Its Max is 46%.

Question: With COc1cc(Br)c2c3c1[C@H](CN)CC[C@H]3CO2 as the molecule, how does the EC50 [7] read?
Answer: Its EC50 is 340 nM.

Question: What about the Max (Rattus norvegicus [5]) of the same molecule?
Answer: Its Max is 37%.

Question: What about the Ki [2] of the same molecule?
Answer: The Ki was 4.9 nM.

Question: What about the Ki [3] of the same molecule?
Answer: Its Ki is 550 nM.

Question: What about the Ki [8] of the same molecule?
Answer: The Ki was 9.3 nM.

Question: Which Ki [1] does the source give for COc1cc(Br)c2occ3c2c1[C@H](CN)CC3 here?
Answer: The Ki was 2.6 nM.

Question: What about the PS (Rattus norvegicus [9]) of the same molecule?
Answer: The PS was “Partially active”.

Question: And the EC50 [4]?
Answer: Its EC50 is 120 nM.

Question: And the Max (Rattus norvegicus [5])?
Answer: Its Max is 33%.

Question: What about the Ki [2] of the same molecule?
Answer: The Ki was 1.1 nM.

Question: And the Ki [3]?
Answer: Its Ki is 105 nM.

Question: What about the PS (Rattus norvegicus [10]) of the same molecule?
Answer: The PS was “Partially active”.

Question: With COc1cc(CC(C)N)c(OC)cc1Br (configuration not stated) [BROLAMFETAMINE] as the molecule, how does the ED50 (Rattus norvegicus [11]) read?
Answer: Its ED50 is 1.06 µmol/kg.

Question: And the Max (Rattus norvegicus [5])?
Answer: Its Max is 79%.

Question: What about the ED50 (Rattus norvegicus [12]) of the same molecule?
Answer: The ED50 was 0.091 µmol/kg.

Question: COc1cc(Br)c2c3c1C[C@H](N)C[C@@H]3CO2 (relative stereo) was tested. Which Ki [1] did it give?
Answer: The Ki was 16 nM.

Question: What about the EC50 [4] of the same molecule?
Answer: Its EC50 is 2090 nM.

Question: And the Max (Rattus norvegicus [5])?
Answer: Its Max is 63%.

Question: And the Ki [2]?
Answer: The Ki was 4 nM.

Question: And the Ki [3]?
Answer: The Ki was 960 nM.

Question: With COc1cc(CCN)cc(OC)c1OC [MESCALINE] as the molecule, how does the Max (Rattus norvegicus [5]) read?
Answer: Its Max is 92%.

Question: What about the EC50 [13] of the same molecule?
Answer: The EC50 was 2600 nM.
